In ChEMBL document CHEMBL4145534, “Computer-aided insights into receptor-ligand interaction for novel 5-arylhydantoin derivatives as serotonin 5-HT7 receptor agents with antidepressant activity” (Eur J Med Chem, 2018):

Tests used:
D(2) dopamine receptor = D(2) dopamine receptor (Homo sapiens, UniProt P14416); test: Displacement of [3H]-raclopride from human D2L receptor expressed in HEK293 cell membranes after 1 hr by Microbeta scintillation counting method
[1] = target: T1, Adrenergic receptor alpha-2 (Rattus norvegicus, UniProt P22086+P19328+P22909); test: Displacement of [3H]-clonidine from alpha2-adrenergic receptor in rat brain cortex after 30 mins by Microbeta scintillation counting method
T1 sequence (P22086 whole entry): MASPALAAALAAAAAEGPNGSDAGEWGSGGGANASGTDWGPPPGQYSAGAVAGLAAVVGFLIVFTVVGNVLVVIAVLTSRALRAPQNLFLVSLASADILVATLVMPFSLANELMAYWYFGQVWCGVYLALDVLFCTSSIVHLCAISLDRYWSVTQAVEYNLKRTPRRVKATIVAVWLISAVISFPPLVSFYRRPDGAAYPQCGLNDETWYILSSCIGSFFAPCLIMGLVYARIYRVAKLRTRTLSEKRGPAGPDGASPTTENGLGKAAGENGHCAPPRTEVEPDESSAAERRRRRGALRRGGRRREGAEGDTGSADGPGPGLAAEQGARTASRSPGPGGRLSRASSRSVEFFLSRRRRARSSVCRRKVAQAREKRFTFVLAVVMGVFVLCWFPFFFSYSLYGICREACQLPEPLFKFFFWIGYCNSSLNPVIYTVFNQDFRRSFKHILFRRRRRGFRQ
T1 sequence (P19328 whole entry): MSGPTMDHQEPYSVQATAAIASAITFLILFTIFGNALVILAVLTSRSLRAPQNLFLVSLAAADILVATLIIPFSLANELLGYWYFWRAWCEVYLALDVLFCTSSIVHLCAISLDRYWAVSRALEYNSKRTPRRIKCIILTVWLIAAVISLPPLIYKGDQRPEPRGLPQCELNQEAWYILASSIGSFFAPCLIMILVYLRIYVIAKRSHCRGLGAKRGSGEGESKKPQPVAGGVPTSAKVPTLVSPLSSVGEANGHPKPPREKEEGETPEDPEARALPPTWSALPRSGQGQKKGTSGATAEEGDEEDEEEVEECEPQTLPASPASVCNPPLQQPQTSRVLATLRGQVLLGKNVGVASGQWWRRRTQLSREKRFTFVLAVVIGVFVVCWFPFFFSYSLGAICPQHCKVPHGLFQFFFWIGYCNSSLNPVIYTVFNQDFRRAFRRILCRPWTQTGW
T1 sequence (P22909 whole entry): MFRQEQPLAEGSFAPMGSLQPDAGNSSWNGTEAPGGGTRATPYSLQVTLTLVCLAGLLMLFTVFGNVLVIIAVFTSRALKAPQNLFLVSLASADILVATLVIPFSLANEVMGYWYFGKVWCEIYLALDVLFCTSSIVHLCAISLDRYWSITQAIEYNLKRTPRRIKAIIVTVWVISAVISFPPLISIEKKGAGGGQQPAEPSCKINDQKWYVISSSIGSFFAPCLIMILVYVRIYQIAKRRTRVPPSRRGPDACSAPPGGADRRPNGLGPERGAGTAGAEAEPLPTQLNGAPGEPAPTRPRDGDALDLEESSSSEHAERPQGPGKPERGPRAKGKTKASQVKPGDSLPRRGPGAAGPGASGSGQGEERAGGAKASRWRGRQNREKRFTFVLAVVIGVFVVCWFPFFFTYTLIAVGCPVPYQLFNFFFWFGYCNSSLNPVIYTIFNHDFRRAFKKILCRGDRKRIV

[2] = target: T2, Adrenergic receptor alpha-1 (Rattus norvegicus, UniProt P15823+P23944+P43140); test: Displacement of [3H]-prazosin from alpha1-adrenergic receptor in rat brain cortex after 30 mins by Microbeta scintillation counting method
T2 sequence (P15823 whole entry): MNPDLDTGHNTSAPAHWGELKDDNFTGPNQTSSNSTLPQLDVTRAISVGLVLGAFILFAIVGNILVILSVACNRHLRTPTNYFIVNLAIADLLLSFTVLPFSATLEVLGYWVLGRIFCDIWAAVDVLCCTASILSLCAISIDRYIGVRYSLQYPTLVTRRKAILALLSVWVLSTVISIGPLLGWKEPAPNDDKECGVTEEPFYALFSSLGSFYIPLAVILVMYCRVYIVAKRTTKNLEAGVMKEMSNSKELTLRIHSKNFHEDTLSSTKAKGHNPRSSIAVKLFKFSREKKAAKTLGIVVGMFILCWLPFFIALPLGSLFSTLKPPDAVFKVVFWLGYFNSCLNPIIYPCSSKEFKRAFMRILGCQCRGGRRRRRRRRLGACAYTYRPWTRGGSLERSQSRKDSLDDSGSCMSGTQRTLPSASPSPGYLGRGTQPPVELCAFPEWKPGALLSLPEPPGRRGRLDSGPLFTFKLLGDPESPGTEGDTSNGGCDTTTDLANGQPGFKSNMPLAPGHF
T2 sequence (P23944 whole entry): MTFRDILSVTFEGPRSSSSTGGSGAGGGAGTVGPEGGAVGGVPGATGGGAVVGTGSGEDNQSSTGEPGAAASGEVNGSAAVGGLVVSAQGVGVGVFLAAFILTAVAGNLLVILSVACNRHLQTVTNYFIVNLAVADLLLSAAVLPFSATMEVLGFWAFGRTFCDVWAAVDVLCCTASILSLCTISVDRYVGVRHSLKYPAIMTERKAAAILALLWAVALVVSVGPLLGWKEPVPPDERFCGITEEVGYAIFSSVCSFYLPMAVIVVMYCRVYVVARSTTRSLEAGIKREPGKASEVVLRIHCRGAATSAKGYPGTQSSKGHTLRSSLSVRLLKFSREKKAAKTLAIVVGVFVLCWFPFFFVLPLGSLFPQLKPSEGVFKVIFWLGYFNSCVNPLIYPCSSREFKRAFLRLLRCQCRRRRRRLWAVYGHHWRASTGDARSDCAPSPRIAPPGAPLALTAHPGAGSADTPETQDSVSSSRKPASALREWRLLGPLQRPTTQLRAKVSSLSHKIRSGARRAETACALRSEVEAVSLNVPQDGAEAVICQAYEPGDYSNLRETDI
T2 sequence (P43140 whole entry): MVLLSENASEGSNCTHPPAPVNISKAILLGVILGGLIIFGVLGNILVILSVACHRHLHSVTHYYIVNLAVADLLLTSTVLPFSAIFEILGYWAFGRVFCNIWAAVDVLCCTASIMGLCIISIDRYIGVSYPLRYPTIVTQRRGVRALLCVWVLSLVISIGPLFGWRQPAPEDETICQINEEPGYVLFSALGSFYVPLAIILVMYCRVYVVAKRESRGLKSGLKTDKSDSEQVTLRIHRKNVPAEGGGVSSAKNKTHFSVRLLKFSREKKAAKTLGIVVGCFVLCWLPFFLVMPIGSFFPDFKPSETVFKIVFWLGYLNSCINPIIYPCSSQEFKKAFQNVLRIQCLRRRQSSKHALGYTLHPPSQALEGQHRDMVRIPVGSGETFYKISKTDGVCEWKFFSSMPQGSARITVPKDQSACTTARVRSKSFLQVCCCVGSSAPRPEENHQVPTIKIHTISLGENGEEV

[3] = target: 5-hydroxytryptamine receptor 7 (Homo sapiens, UniProt P34969); test: Displacement of [3H]-5-CT from human 5HT7BR expressed in HEK293 cell membranes after 1 hr by Microbeta scintillation counting method
[4] = target: T3, 5-hydroxytryptamine receptor 1A (Homo sapiens, UniProt P08908); test: Displacement of [3H]-8-OH-DPAT from human 5HT1AR expressed in HEK293 cell membranes after 1 hr by Microbeta scintillation counting method
T3 sequence (P08908 whole entry): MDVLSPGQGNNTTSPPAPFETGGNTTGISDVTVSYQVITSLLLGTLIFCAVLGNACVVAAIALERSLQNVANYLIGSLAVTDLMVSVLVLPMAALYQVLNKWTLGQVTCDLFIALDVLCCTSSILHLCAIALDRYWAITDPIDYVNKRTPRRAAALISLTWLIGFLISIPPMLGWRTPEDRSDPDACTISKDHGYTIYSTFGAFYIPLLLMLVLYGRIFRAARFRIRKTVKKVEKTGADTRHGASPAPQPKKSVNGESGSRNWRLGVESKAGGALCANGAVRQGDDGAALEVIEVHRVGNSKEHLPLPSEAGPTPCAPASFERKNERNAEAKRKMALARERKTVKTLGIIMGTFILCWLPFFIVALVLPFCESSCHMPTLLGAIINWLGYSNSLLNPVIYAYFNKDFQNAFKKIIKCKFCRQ

[5] = target: Beta-1 adrenergic receptor (Rattus norvegicus, UniProt P18090); test: Displacement of [3H]-CGP-12177 from beta1-adrenergic receptor in rat brain cortex after 1 hr by Microbeta scintillation counting method
Mus musculus [6] = test: Antidepressant like activity in Swiss albino mouse assessed as immobility time at 20 mg/kg, ip administered 60 mins prior to test and measured last 4 mins of 6 mins test by forced swimming test (reference value: 159.78 to 183.56 secs); format: functional
Mus musculus [7] = test: Antidepressant like activity in Swiss albino mouse assessed as immobility time at 10 mg/kg, ip administered 60 mins prior to test and measured last 4 mins of 6 mins test by forced swimming test (reference value: 159.78 to 183.56 secs); format: functional
Mus musculus [8] = test: Effect on spontaneous locomotor activity in Swiss albino mouse at 10 mg/kg, ip administered 60 mins prior to test and measured for 3 to 6 mins; format: ADME, organism-based; conditions: in vivo
Summary of the method: (§1)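 Male Swiss Albino mice given compound or vehicle (1% Tween 80, 10 ml/kg) i.p. 60 min before test. Each mouse placed alone in a cage for 30 min habituation. Ambulation (photobeam channel crossings) then recorded over a 3–6 min session. Means ± SEM.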

Mus musculus [9] = test: Anxiolytic-like activity in Swiss albino mouse assessed as number of punished crossings at 20 mg/kg, ip administered 60 mins prior to test and measured post 3 secs of electric shock by four-plate test (reference value: 3.8 to 4 /min); format: functional
Mus musculus [10] = test: Antidepressant like activity in Swiss albino mouse assessed as immobility time at 5 mg/kg, ip administered 60 mins prior to test and measured last 4 mins of 6 mins test by forced swimming test (reference value: 159.78 to 183.56 secs); format: functional
Mus musculus [11] = test: Anxiolytic-like activity in Swiss albino mouse assessed as number of punished crossings at 5 mg/kg, ip administered 60 mins prior to test and measured post 3 secs of electric shock by four-plate test (reference value: 3.8 to 4 /min); format: functional
Mus musculus [12] = test: Anxiolytic-like activity in Swiss albino mouse assessed as number of punished crossings at 10 mg/kg, ip administered 60 mins prior to test and measured post 3 secs of electric shock by four-plate test (reference value: 3.8 to 4 /min); format: functional
Mus musculus [13] = test: Effect on spontaneous locomotor activity in Swiss albino mouse at 20 mg/kg, ip administered 60 mins prior to test and measured for 3 to 6 mins; format: ADME, organism-based; conditions: in vivo; summary of the method: as §1
Homo sapiens = species on record: Homo sapiens; test: Selectivity ratio of Ki for human D2L receptor expressed in HEK293 cell membranes to Ki for human 5HT7BR expressed in HEK293 cell membranes; format: cell-based
Summary of the method: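 Membranes from HEK293 cells stably expressing human 5-HT1A, 5-HT7b or D2L receptors. Buffers all 50 mM Tris HCl with 4 mM MgCl2 and 0.1% ascorbate. 5-HT1A: 0.1 mM EDTA, 10 µM pargyline, 2.5 nM [3H]-8-OH-DPAT, room temperature. 5-HT7b: 10 µM pargyline, 0.8 nM [3H]-5-CT, 37°C. D2L: EDTA, NaCl, KCl, CaCl2, 2.5 nM [3H]-raclopride, 37°C. Incubation 1 h; nonspecific binding 10 µM 5-HT (haloperidol for D2L). Seven concentrations (10^-10–10^-4 M) in triplicate; filtration; Ki by Cheng-Prusoff; at least two experiments.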

Mus musculus [14] = test: Antidepressant like activity in Swiss albino mouse assessed as decrease in immobility time at 20 mg/kg, ip administered 60 mins prior to test and measured last 4 mins of 6 mins test by forced swimming test relative to control; format: functional; design: scale not given: the % may be the effect or the level left
Mus musculus [15] = test: Anxiolytic-like activity in Swiss albino mouse assessed as number of punished crossings at 40 mg/kg, ip administered 60 mins prior to test and measured post 3 secs of electric shock by four-plate test (reference value: 3.8 to 4 /min); format: functional

Chain of D(2) dopamine receptor (P14416 whole entry): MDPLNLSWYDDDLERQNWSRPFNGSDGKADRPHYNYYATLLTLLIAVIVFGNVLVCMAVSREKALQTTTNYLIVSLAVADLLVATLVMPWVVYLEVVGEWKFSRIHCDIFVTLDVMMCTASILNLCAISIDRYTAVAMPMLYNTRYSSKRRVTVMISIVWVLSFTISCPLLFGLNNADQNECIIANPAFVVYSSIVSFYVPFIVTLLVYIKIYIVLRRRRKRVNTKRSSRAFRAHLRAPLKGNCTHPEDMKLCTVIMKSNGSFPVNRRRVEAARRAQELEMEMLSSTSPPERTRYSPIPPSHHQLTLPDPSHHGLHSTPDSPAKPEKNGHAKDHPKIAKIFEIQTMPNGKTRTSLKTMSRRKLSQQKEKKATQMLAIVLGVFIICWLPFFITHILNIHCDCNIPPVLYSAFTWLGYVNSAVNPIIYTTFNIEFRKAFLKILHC
Chain of 5-hydroxytryptamine receptor 7 (P34969 whole entry): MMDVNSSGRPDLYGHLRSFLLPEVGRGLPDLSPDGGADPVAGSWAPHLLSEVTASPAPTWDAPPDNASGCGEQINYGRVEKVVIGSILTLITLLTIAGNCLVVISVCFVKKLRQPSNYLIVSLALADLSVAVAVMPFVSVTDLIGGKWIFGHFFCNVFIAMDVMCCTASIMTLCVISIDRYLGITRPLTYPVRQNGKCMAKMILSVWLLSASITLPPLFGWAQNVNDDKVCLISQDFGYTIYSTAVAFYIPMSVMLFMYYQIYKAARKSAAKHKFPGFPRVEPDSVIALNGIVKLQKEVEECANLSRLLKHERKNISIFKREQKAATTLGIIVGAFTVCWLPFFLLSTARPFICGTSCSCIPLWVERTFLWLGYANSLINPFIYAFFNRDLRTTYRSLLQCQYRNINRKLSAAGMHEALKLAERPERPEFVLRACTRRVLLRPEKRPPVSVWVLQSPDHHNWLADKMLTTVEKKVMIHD
Chain of Beta-1 adrenergic receptor (P18090 whole entry): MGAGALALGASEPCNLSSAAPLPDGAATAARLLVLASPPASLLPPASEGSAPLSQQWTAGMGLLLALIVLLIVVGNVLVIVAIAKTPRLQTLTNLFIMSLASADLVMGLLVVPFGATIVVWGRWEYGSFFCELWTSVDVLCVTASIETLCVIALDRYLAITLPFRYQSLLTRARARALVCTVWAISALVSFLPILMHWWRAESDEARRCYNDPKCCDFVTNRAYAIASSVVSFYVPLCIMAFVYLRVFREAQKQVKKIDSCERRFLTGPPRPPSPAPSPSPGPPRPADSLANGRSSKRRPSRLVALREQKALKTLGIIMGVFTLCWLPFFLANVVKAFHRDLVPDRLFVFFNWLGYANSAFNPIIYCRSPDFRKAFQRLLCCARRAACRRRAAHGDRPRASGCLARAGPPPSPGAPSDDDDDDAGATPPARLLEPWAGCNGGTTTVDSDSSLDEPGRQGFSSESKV

CC1(c2ccc(Cl)cc2)NC(=O)N(CC(O)CN2CCN(C(c3ccccc3)c3ccccc3)CC2)C1=O.Cl (racemic)
Ki (D(2) dopamine receptor): 601 nM | Ki [1]: > 10000 nM | Ki [2]: 530 nM | Ki [3]: 8 nM | Ki [4]: 99 nM

CCOc1ccccc1N1CCN(CC(O)CN2C(=O)NC(C)(c3ccccc3)C2=O)CC1.Cl (racemic)
Ki (D(2) dopamine receptor): 303 nM | Ki [1]: > 5000 nM | Ki [5]: > 10000 nM | Ki [2]: 500 nM | Ki [3]: 6 nM | Ki [4]: 190 nM

COc1ccccc1N1CCN(CC(O)CN2C(=O)NC(C)(c3ccccc3)C2=O)CC1.Cl (racemic)
Time (Mus musculus [6]): 66.11 s | Time (Mus musculus [7]): 121.38 s | Activity (Mus musculus [8]): Non-Toxic | Activity (Mus musculus [9]): 4.3 min⁻¹ | Time (Mus musculus [10]): 182.89 s | Ki (D(2) dopamine receptor): 1030 nM | Ki [5]: > 10000 nM | Activity (Mus musculus [11]): 3 min⁻¹ | Activity (Mus musculus [12]): 4.7 min⁻¹ | Ki [2]: 308 nM | Activity (Mus musculus [13]): Non-Toxic | Ki [3]: 10 nM | Ki [4]: 421 nM

COc1ccccc1N1CCN(CC(O)CN2C(=O)NC(C)(c3ccc(Cl)cc3)C2=O)CC1.Cl (racemic)
Ki (D(2) dopamine receptor): 366 nM | Ki [1]: > 10000 nM | Ki [2]: 268 nM | Ki [3]: 20 nM | Ki [4]: 109 nM

CC1(c2ccccc2)NC(=O)N(CC(O)CN2CCN(c3ccccc3C#N)CC2)C1=O.Cl (racemic)
Ratio Ki (Homo sapiens): 140 to 190 | Time (Mus musculus [6]): 34.44 s | Time (Mus musculus [7]): 134.57 s | Activity (Mus musculus [14]): 80% | Activity (Mus musculus [9]): 4.9 min⁻¹ | Time (Mus musculus [10]): 141.22 s | Activity (Mus musculus [15]): 5.2 min⁻¹ | Ki (D(2) dopamine receptor): 1690 nM | Ki [5]: > 10000 nM | Activity (Mus musculus [12]): 3.3 min⁻¹ | Ki [2]: 278 nM | Activity (Mus musculus [13]): Non-Toxic | Ki [3]: 12 nM | Ki [4]: 585 nM
